Measured values: ChEMBL document CHEMBL4138066, “Synthesis and evaluation of small molecules bearing a benzyloxy substituent as novel and potent monoamine oxidase inhibitors” (Medchemcomm, 2017)

Columns and labels:
[1] = target: T1, MAO-A (amine oxidase [flavin-containing] A) (Homo sapiens, UniProt P21397); experiment: Inhibition of human MAOA at 100 uM incubated for 15 mins using p-tyramine substrate by Amplex red reagent based fluorescence assay; conditions: human MAOA enzyme, probe p-tyramine
T1 sequence (P21397 whole entry): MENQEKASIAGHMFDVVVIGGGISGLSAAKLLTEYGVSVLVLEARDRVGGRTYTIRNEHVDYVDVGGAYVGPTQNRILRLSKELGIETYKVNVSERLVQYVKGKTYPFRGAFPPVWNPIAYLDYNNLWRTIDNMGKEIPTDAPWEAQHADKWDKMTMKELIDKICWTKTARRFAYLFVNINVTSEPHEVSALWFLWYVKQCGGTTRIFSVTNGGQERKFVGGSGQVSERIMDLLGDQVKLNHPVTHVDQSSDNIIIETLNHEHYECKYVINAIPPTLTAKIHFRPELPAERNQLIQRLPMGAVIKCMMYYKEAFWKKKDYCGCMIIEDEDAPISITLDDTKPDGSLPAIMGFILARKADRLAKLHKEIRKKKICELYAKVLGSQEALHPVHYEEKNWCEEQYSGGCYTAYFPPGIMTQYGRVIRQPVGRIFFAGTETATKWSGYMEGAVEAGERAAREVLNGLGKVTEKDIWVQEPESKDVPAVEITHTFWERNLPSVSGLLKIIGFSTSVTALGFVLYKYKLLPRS
How it was run: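 hMAO-A was tested at a single concentration of 100 μM, with iproniazid as reference inhibitor.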

[2] = target: T2, Amine oxidase [flavin-containing] B (Homo sapiens, UniProt P27338); experiment: Inhibition of human MAOB incubated for 15 mins using p-tyramine substrate by Amplex red reagent based fluorescence assay
T2 sequence (P27338 whole entry): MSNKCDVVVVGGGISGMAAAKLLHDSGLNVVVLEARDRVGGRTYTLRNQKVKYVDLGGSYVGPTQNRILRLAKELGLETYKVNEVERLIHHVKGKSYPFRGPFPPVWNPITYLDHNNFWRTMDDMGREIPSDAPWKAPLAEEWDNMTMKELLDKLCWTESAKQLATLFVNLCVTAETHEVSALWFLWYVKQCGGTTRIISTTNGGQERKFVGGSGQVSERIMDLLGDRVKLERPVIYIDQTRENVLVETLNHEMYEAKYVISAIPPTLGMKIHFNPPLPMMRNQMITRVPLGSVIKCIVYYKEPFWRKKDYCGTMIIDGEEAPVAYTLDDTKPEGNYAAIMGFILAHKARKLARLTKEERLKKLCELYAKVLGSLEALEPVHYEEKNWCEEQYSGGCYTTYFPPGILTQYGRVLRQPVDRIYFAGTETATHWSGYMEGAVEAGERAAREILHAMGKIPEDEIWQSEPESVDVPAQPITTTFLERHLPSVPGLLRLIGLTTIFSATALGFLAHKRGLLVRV

Homo sapiens = species: Homo sapiens; experiment: Selectivity index, ratio of IC50 for human MAOA to IC50 for human MAOB
How it was run: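 Selectivity index was computed as IC50 (MAO-A)/IC50 (MAO-B), each IC50 being the mean of three experiments.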

[3] = target: T3, Amine oxidase [flavin-containing] A (Homo sapiens, UniProt P21397); experiment: Inhibition of human MAOA incubated for 15 mins using p-tyramine substrate by Amplex red reagent based fluorescence assay
T3 sequence (P21397 whole entry): T1 sequence (P21397 whole entry)
How it was run: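 IC50 against hMAO-A is reported as mean ± SEM of three experiments, with iproniazid as reference.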

[4] = target: T2, Amine oxidase [flavin-containing] B; experiment: Reversible inhibition of human MAOB at 2 fold enzymatic IC50 level pre-incubated for 0 to 60 mins using p-tyramine substrate and measured after 15 mins by Amplex red reagent based fluorescence assay; conditions: 0.25 h
[5] = target: T2, Amine oxidase [flavin-containing] B; experiment: Reversible inhibition of human MAOB at 2 fold enzymatic IC50 level pre-incubated for 0 mins using p-tyramine substrate and measured after 15 mins by Amplex red reagent based fluorescence assay; conditions: 0.25 h
[6] = target: T2, Amine oxidase [flavin-containing] B; experiment: Reversible inhibition of human MAOB at 2 fold enzymatic IC50 level pre-incubated for 15 mins using p-tyramine substrate and measured after 15 mins by Amplex red reagent based fluorescence assay; conditions: 0.25 h
[7] = target: T2, Amine oxidase [flavin-containing] B; experiment: Reversible inhibition of human MAOB at 2 fold enzymatic IC50 level pre-incubated for 30 mins using p-tyramine substrate and measured after 15 mins by Amplex red reagent based fluorescence assay; conditions: 0.25 h
[8] = target: T2, Amine oxidase [flavin-containing] B; experiment: Reversible inhibition of human MAOB at 2 fold enzymatic IC50 level pre-incubated for 60 mins using p-tyramine substrate and measured after 15 mins by Amplex red reagent based fluorescence assay; conditions: 0.25 h
[9] = target: T2, Amine oxidase [flavin-containing] B; experiment: Competitive inhibition of human MAOB at 0.095 to 0.38 uM using 50 to 500 uM p-tyramine substrate by Amplex red reagent dependent fluorescence assay based Lineweaver-Burk plot analysis
How it was run: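 Kinetics were run as Michaelis-Menten experiments. Rates were measured at five p-tyramine concentrations (50-500 μM), with four inhibitor concentrations (0, 0.095, 0.19 and 0.38 μM). Inhibition type was assigned from overlaid double-reciprocal Lineweaver-Burk plots.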

SH-SY5Y = experiment: Cytotoxicity in human SH-SY5Y cells assessed as reduction in cell viability at 3 to 50 uM incubated for 48 hrs by MTT assay; type: cell-based
How it was run: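 SH-SY5Y cells were exposed to various concentrations of test compound for 48 h, then viability was read by MTT assay. Results are expressed as percentage of control cells, mean ± SD of three independent experiments.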

SMILES	inhibition at 0.25 h, 100 µM [1]	IC50 [2]	Ratio IC50 (Homo sapiens)	IC50 [3]	also measured
Fc1cccc(COc2cccc(Br)c2)c1	37%	1.06 µM	> 94.3		
Brc1cccc(OCc2ccccc2)c1	23%	2.73 µM	> 36.6		
Cc1ccc(COc2cccc(C=O)c2)cc1		2.53 µM	25.6	64.8 µM	
COc1cccc(OCc2ccc(F)cc2)c1	22%	15.6 µM	> 6.4		
O=Cc1cccc(OCc2cccc(F)c2)c1		1.21 µM	53.1	64.2 µM	
Brc1cccc(COc2cccc(Br)c2)c1	27%	0.76 µM	> 132		
COc1cccc(OCc2ccccc2)c1	25%	15.8 µM	> 6.3		
COc1cccc(OCc2ccc(C)cc2)c1	26%	14.6 µM	> 6.8		
Cc1cccc(COc2cccc(Br)c2)c1	43%	1.98 µM	> 50.5		
COc1cccc(OCc2cccc(C)c2)c1	23%	10.9 µM	> 9.2		
Cc1cccc(COc2cccc(C=O)c2)c1		2.91 µM	17.7	51.6 µM	
O=Cc1cccc(OCc2cccc(Br)c2)c1		0.53 µM	53.2	28.2 µM	
Fc1ccc(COc2cccc(Br)c2)cc1	31%	0.58 µM	> 172		
Brc1ccc(COc2cccc(Br)c2)cc1	30%	0.35 µM			inhibition (INH) [4]: Active; inhibition (INH) [5]: 44.8%; inhibition (INH) [6]: 44.9%; inhibition (INH) [7]: 48.6%; inhibition (INH) [8]: 49.2%; inhibition (INH) [9]: Active; Activity (SH-SY5Y): Non-Toxic
O=Cc1cccc(OCc2ccccc2)c1		1.96 µM	23.3	45.6 µM	
COc1cccc(OCc2ccc(Br)cc2)c1	25%	8.63 µM	> 11.6		
COc1cccc(OCc2cccc(F)c2)c1	19%	12.3 µM	> 8.1		
O=Cc1cccc(OCc2ccc(F)cc2)c1		0.93 µM	45.7	42.5 µM	
O=Cc1cccc(OCc2ccc(Br)cc2)c1		0.19 µM		27.9 µM	inhibition (INH) [4]: Active; inhibition (INH) [5]: 46.4%; inhibition (INH) [6]: 45.8%; inhibition (INH) [7]: 49.9%; inhibition (INH) [8]: 49.5%; Activity (SH-SY5Y): Non-Toxic
Cc1ccc(COc2cccc(Br)c2)cc1	24%	1.53 µM	> 65.4		
COc1cccc(OCc2cccc(Br)c2)c1	22%	19.3 µM	> 5.2		
